Consider two compounds from ChEMBL document CHEMBL1811788, “Chaxamycins A-D, bioactive ansamycins from a hyper-arid desert Streptomyces sp” (2011).

≈ marks a conversion by molar mass, not a printed value.

For assay [1], the system named is Staphylococcus aureus. Description: Antibacterial activity against scottish methicillin-resistant Staphylococcus aureus isolate 116 isolated from patient knee abscess after 18 hrs by microtiter plate reader assay. Type of assay: functional. Particulars: isolate 116, Knee. The essentials:
(§1)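 S. aureus grown in Müller-Hinton broth to early stationary phase, diluted to OD650 = 0.0005. Broth microdilution in triplicate, with at least two independent cultures per strain. Test compound (32–0.016 μg/mL) and rifampicin control (0.03–0.001 μg/mL) dissolved in DMSO (up to 0.63%). Incubated 18 h at 37 °C, growth read at OD620. MIC taken as lowest concentration showing no growth versus MH broth control.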

Assay [2] relates to Staphylococcus aureus. Put plainly: Antibacterial activity against Staphylococcus aureus RN4220 after 18 hrs by microtiter plate reader assay. Particulars: RN4220, 18 h. Type of assay: functional. The essentials:
as §1

Assay [3] concerns Staphylococcus aureus. Put plainly: Antibacterial activity against scottish methicillin-resistant Staphylococcus aureus isolate 106 isolated from patient nasal swab after 18 hrs by microtiter plate reader assay. Format: functional. Particulars: isolate 106, 18 h. In short, it runs like this:
as §1

The subject of assay [4] is Staphylococcus aureus. Description: Antibacterial activity against epidemic methicillin-resistant Staphylococcus aureus isolate 15 isolated from patient urine infection after 18 hrs by microtiter plate reader assay. Type of assay: functional. Particulars: isolate 15, Urine. The essentials: as §1
Assay [5] deals with Staphylococcus aureus. Put plainly: Antibacterial activity against epidemic methicillin-resistant Staphylococcus aureus isolate 16 isolated from patient graft wound after 18 hrs by microtiter plate reader assay. Format: functional. Particulars: isolate 16, 18 h. The essentials: as §1
In assay [6] the test system is Staphylococcus aureus. Put plainly: Antibacterial activity against scottish methicillin-resistant Staphylococcus aureus isolate 105 isolated from patient toe wound after 18 hrs by microtiter plate reader assay. Particulars: isolate 105, 18 h. Format: functional. In short, it runs like this: as §1
A further assay concerns Escherichia coli. Put plainly: Antibacterial activity against Escherichia coli ATCC 25922 by agar diffusion method with regression line analysis. (Agar diffusion results depend on both activity and mobility in agar.)
Assay [7] concerns Staphylococcus aureus. Description: Antibacterial activity against scottish methicillin-resistant Staphylococcus aureus isolate 124 isolated from patient open wound after 18 hrs by microtiter plate reader assay. Format: functional. Particulars: isolate 124, 18 h. The essentials: as §1
For assay [8], the system named is Staphylococcus aureus. Description: Antibacterial activity against scottish methicillin-resistant Staphylococcus aureus isolate 161 (PF161) isolated from patient thigh abscess after 18 hrs by microtiter plate reader assay. Format: functional. Particulars: isolate 161, Thigh muscle. In short, it runs like this:
as §1

The test system of assay [9] is Staphylococcus aureus. Put plainly: Antibacterial activity against scottish methicillin-resistant Staphylococcus aureus […] isolated from patient arm cellulitis after 18 hrs by microtiter plate reader assay. Particulars: isolate 153, 18 h. Type of assay: functional. The essentials:
as §1

Assay [10] relates to Staphylococcus aureus. Put plainly: Antibacterial activity against scottish methicillin-resistant Staphylococcus aureus isolate 126 isolated from patient nasal swab after 18 hrs by microtiter plate reader assay. Particulars: isolate 126, 18 h. Format: functional. In short, it runs like this:
as §1

The test system of assay [11] is Staphylococcus aureus. Description: Antibacterial activity against Staphylococcus aureus ATCC 25923 after 18 hrs by microtiter plate reader assay. Particulars: ATCC 25923, 18 h. Type of assay: functional.
The test system of assay [12] is Staphylococcus aureus. Description: Antibacterial activity against scottish methicillin-resistant Staphylococcus aureus isolate 161 (PF161d) isolated from patient buttock abscess after 18 hrs by microtiter plate reader assay. Type of assay: functional. Particulars: isolate 161, 18 h. The essentials:
as §1

On to `CO[C@H]1/C=C/O[C@@]2(C)Oc3c(C)c(O)c4c(O)c(c(/C=N/N5CCN(C)CC5)c(O)c4c3C2=O)NC(=O)/C(C)=C\C=C\[C@H](C)[C@H](O)[C@@H](C)[C@@H](O)[C@@H](C)[C@H](OC(C)=O)[C@@H]1C` [RIFAMPIN], for which the minimal inhibitory concentration (MIC) (usually the lowest concentration found to suppress growth) in the assay with Staphylococcus aureus [1] turned out to be 0.002 µg/mL (≈ 0.00243 µM); against Staphylococcus aureus [2] it was 0.002 µg/mL (≈ 0.00243 µM); in the assay on Staphylococcus aureus [3], 0.004 µg/mL (≈ 0.00486 µM); in the assay with Staphylococcus aureus [4] it was 0.002 µg/mL (≈ 0.00243 µM); in the assay with Staphylococcus aureus [5] it was 4 µg/mL (≈ 4.86 µM); against Staphylococcus aureus [6] it was 0.002 µg/mL (≈ 0.00243 µM).

Take `CC(=O)O[C@H]1[C@H](C)[C@H](O)[C@H](C)[C@@H](O)[C@@H](C)/C=C/C=C\C(=O)NC2=C(C)C(=O)c3c(c(O)c(C)c4c3[C@H](O)[C@](C)(O/C=C/[C@H](O)[C@H]1C)O4)C2=O` [CHAXAMYCIN D]: the MIC with Staphylococcus aureus [1] worked out at 0.13 µg/mL (≈ 0.19 µM); in the assay on Escherichia coli, 1.21 µg/mL (≈ 1.77 µM); against Staphylococcus aureus [7], 0.13 µg/mL (≈ 0.19 µM); against Staphylococcus aureus [8], 0.13 µg/mL (≈ 0.19 µM); against Staphylococcus aureus [2], 0.06 µg/mL (≈ 0.0878 µM); in the assay on Staphylococcus aureus [3], 0.25 µg/mL (≈ 0.366 µM). Moreover, the MIC against Staphylococcus aureus [9] is 0.25 µg/mL (≈ 0.366 µM); with Staphylococcus aureus [4] it was 0.06 µg/mL (≈ 0.0878 µM); in the assay on Staphylococcus aureus [10], 0.13 µg/mL (≈ 0.19 µM); in the assay on Staphylococcus aureus [5], above 32 µg/mL; in the assay on Staphylococcus aureus [11], 0.05 µg/mL (≈ 0.0731 µM); in the assay with Staphylococcus aureus [12] it was 0.25 µg/mL (≈ 0.366 µM). The compound further showed an MIC with Staphylococcus aureus [6] of 0.13 µg/mL (≈ 0.19 µM).
